{
  "source": "ChEMBL document CHEMBL4765342",
  "about": "“Substituted benzothiophene and benzofuran derivatives as a novel class of bone morphogenetic Protein-2 upregulators: Synthesis, anti-osteoporosis efficacies in ovariectomized rats and a zebrafish model, and ADME properties” (Eur J Med Chem, 2020)",
  "key": {"[1]": {"assay": "Toxicity in BALB/c mouse assessed as fremitus at 50 to 100 mg/kg, ig administered for 14 days", "format": "organism-based", "conditions": "in vivo, po, 336 h, dose 50-100 mg/kg, time 14 day", "summary_of_the_method": "(§1)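 BALB/c mice, 10 per group, gavaged daily for 14 days at 50 or 100 mg/kg; blank control group included. Hair, behaviour and neurological signs (fremitus, convulsion, spasm, gait disturbance) were observed. At day 14, mice were weighed and given routine blood tests and serum biochemistry (ALT, AST, urea, creatinine; n = 10). Liver and kidney were examined on paraffin-embedded histology sections.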"}, "[2]": {"assay": "Toxicity in BALB/c mouse assessed as effect on hair at 50 to 100 mg/kg, ig administered for 14 days", "format": "organism-based", "conditions": "in vivo, po, 336 h, dose 50-100 mg/kg, time 14 day", "summary_of_the_method": "as §1"}, "[3]": {"assay": "Oral bioavailability in Sprague-Dawley rat at 10 mg/kg by LC-MS/MS analysis", "format": "ADME, organism-based", "conditions": "in vivo", "summary_of_the_method": "(§2)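 SD rats dosed iv or intragastrically. Plasma (50 µL) was mixed with diclofenac internal standard (50 ng/mL, 300 µL), vortexed, centrifuged at 4 °C, and the supernatant analysed by LC/MS/MS against spiked standard and QC curves. Noncompartmental parameters calculated; mean ± SD, n = 3 (bioavailability excepted).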"}, "[4]": {"assay": "AUC (0 to infinity) in Sprague-Dawley rat at 10 mg/kg, po by LC-MS/MS analysis", "format": "ADME, organism-based", "design": "route oral, time infinity, dose 10 mg/kg", "conditions": "in vivo", "summary_of_the_method": "(§3)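 The acid metabolite of the parent ester was dosed directly to Sprague-Dawley rats, iv or intragastrically (n=3). Plasma (50 µL) was spiked with 5 µL DMSO, extracted with 300 µL acetonitrile containing 50 ng/mL diclofenac internal standard, then vortexed and centrifuged at 4 °C. Supernatant was quantified by LC/MS/MS against plasma calibration standards and QCs. AUC came from noncompartmental analysis.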"}, "[5]": {"assay": "Cmax in Sprague-Dawley rat at 10 mg/kg, po by LC-MS/MS analysis", "format": "ADME, organism-based", "design": "route oral, dose 10 mg/kg", "conditions": "in vivo", "summary_of_the_method": "as §2"}, "[6]": {"assay": "Tmax in Sprague-Dawley rat at 10 mg/kg, po by LC-MS/MS analysis", "format": "ADME, organism-based", "conditions": "in vivo", "summary_of_the_method": "as §2"}, "[7]": {"assay": "MRT in Sprague-Dawley rat at 2 mg/kg, iv by LC-MS/MS analysis", "format": "ADME, organism-based", "conditions": "in vivo", "summary_of_the_method": "as §2"}, "[8]": {"assay": "AUC (0 to t) in Sprague-Dawley rat at 2 mg/kg, iv by LC-MS/MS analysis", "format": "ADME, organism-based", "design": "dose 2 mg/kg", "conditions": "in vivo", "summary_of_the_method": "as §3"}, "[9]": {"assay": "AUC (0 to infinity) in Sprague-Dawley rat at 2 mg/kg, iv by LC-MS/MS analysis", "format": "ADME, organism-based", "design": "route intravenous, time infinity, dose 2 mg/kg", "conditions": "in vivo", "summary_of_the_method": "as §3"}, "[10]": {"assay": "Toxicity in Kunming mouse assessed as organism death administered orally for 3 days and observed for 17 days starting from drug administration", "conditions": "in vivo, po, 408 h, time 17 day"}, "[11]": {"assay": "Permeability across apical to basolateral side in human Caco-2 cells assessed as transepithelial electrical resistance at 10 uM incubated for 2 hrs LC-MS/MS analysis", "format": "ADME, cell-based", "conditions": "caco-2, 2 h", "summary_of_the_method": "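Caco-2 monolayers, apical to basolateral direction. Plates preincubated 30 min at 37 °C, then exposed to 10 µM compound for 2 h at 37 °C without shaking. Donor and receiver samples were quenched, centrifuged and measured by LC/MS/MS, in duplicate. Papp calculated from receiver concentration, area and time. Monolayer integrity checked by TEER and by Lucifer yellow leakage (30 min, 37 °C, ex 485/em 530 nm).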"}, "Cytochrome P450 1A2": {"biological_target": "T1, Cytochrome P450 1A2 (Homo sapiens, UniProt P05177)", "T1 sequence (P05177 whole entry)": "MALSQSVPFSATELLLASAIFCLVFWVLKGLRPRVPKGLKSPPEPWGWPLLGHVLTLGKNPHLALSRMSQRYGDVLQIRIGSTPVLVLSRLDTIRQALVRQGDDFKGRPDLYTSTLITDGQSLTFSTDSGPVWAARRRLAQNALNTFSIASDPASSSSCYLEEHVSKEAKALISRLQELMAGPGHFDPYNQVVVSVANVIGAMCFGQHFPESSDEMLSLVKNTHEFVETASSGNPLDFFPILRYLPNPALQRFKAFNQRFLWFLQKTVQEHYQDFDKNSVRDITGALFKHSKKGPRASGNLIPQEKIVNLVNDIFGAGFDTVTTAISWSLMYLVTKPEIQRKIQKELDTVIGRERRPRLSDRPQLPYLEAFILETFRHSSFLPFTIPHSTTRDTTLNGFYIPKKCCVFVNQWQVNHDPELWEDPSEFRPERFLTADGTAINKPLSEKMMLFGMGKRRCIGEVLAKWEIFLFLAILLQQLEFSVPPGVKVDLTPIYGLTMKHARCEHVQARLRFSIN", "assay": "Inhibition of CYP1A2 in human liver microsomes using phenacetin as substrate incubated for 5 mins followed by NADPH addition and measured after 20 mins by LC-MS/MS analysis", "format": "ADME", "summary_of_the_method": "(§4)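 Human liver microsomes at 0.2 mg/mL mixed with probe substrates, preincubated 5 min at 37 °C. Reaction started with NADPH and run 20 min at 37 °C in a shaking bath. Quenched, held at -20 °C for 1 h, centrifuged, and the supernatant analysed by LC/MS/MS. Assay validated with specific inhibitors for each isoform.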"}, "Cytochrome P450 2D6": {"biological_target": "Cytochrome P450 2D6 (Homo sapiens, UniProt P10635)", "sequence (P10635 whole entry)": "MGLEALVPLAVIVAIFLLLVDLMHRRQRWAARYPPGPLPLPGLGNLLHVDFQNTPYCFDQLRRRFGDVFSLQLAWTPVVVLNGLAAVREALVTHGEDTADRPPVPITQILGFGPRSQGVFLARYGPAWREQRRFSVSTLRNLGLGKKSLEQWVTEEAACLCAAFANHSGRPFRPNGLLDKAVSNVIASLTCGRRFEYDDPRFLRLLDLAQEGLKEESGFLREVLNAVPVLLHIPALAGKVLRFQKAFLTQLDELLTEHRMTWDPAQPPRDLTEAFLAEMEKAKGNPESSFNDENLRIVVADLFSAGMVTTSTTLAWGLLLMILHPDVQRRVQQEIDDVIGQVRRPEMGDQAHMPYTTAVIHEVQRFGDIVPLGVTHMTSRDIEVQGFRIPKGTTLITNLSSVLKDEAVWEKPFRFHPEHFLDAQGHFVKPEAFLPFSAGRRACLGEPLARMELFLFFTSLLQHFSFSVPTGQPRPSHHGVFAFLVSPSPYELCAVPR", "assay": "Inhibition of CYP2D6 in human liver microsomes using dextromethorphan as substrate incubated for 5 mins followed by NADPH addition and measured after 20 mins by LC-MS/MS analysis"}, "Cytochrome P450 3A4": {"biological_target": "Cytochrome P450 3A4 (Homo sapiens, UniProt P08684)", "sequence (P08684 whole entry)": "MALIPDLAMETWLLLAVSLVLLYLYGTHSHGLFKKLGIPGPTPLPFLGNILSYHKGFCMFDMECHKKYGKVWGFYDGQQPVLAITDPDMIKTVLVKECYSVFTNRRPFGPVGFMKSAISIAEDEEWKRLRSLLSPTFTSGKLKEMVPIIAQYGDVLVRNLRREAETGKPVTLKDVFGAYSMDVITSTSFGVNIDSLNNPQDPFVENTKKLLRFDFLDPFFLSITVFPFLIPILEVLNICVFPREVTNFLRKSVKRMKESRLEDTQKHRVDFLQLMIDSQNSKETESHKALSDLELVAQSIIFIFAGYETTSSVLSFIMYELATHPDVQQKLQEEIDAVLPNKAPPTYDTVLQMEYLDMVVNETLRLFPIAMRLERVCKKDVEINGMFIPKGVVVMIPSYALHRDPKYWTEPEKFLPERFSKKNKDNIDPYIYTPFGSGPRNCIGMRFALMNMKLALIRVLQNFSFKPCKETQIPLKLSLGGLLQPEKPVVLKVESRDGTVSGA", "assay": "Inhibition of CYP3A4 in human liver microsomes using midazolam as substrate incubated for 5 mins followed by NADPH addition and measured after 20 mins by LC-MS/MS analysis", "format": "ADME", "summary_of_the_method": "as §4"}, "Cytochrome P450 2C19": {"biological_target": "Cytochrome P450 2C19 (Homo sapiens, UniProt P33261)", "sequence (P33261 whole entry)": "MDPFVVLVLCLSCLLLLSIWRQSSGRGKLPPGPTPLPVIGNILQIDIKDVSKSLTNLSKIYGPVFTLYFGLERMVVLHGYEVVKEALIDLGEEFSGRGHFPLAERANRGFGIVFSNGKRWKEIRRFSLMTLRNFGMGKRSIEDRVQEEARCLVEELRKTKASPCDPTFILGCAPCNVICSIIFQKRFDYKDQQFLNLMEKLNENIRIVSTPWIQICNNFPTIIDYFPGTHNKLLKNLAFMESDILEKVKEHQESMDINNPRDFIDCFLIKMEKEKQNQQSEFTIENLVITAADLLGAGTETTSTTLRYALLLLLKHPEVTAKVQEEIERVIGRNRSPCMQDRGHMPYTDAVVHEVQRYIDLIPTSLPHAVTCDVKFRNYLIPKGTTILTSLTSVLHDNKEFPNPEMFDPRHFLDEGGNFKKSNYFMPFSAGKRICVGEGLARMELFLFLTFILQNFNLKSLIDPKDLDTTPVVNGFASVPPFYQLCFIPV", "assay": "Inhibition of CYP2C19 in human liver microsomes using omeprazole as substrate incubated for 5 mins followed by NADPH addition and measured after 20 mins by LC-MS/MS analysis", "format": "ADME", "summary_of_the_method": "as §4"}, "[12]": {"assay": "Toxicity in BALB/c mouse assessed as gait disturbance at 50 to 100 mg/kg, ig administered for 14 days", "format": "organism-based", "conditions": "in vivo, po, 336 h, dose 50-100 mg/kg, time 14 day", "summary_of_the_method": "as §1"}, "[13]": {"assay": "Toxicity in BALB/c mouse assessed as hepatocyte nucleus mitosis at 50 to 100 mg/kg, ig administered for 14 days", "format": "organism-based", "conditions": "in vivo, po, 336 h, dose 50-100 mg/kg, time 14 day", "summary_of_the_method": "as §1"}, "[14]": {"assay": "Toxicity in BALB/c mouse assessed as effect on liver megakaryocyte at 50 to 100 mg/kg, ig administered for 14 days", "format": "organism-based", "conditions": "in vivo, po, 336 h, dose 50-100 mg/kg, time 14 day", "summary_of_the_method": "as §1"}, "[15]": {"assay": "Toxicity in BALB/c mouse assessed as necrosis in renal tubular epithelial cells at 50 to 100 mg/kg, ig administered for 14 days", "format": "organism-based", "conditions": "in vivo, po, 336 h, dose 50-100 mg/kg, time 14 day", "summary_of_the_method": "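BALB/c mice, 10 per group: untreated blank group plus low (50 mg/kg) and high (100 mg/kg) dose groups, intragastric once daily for 14 days. Hair, behaviour and neurological signs monitored throughout. At day 14 mice were weighed and dissected. Kidney and liver tissue was fixed in 3 mm pieces, dehydrated through graded alcohol, cleared in xylene, embedded in paraffin, sectioned and examined histopathologically.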"}, "[16]": {"assay": "Hepatotoxicity in BALB/c mouse assessed as effect on serum ALT level at 50 to 100 mg/kg, ig administered for 14 days", "format": "toxicity, organism-based", "conditions": "in vivo, po, 336 h, dose 50-100 mg/kg, time 14 day", "summary_of_the_method": "as §1"}, "[17]": {"assay": "Hepatotoxicity in BALB/c mouse assessed as effect on serum AST level at 50 to 100 mg/kg, ig administered for 14 days", "format": "toxicity, organism-based", "conditions": "in vivo, po, 336 h, dose 50-100 mg/kg, time 14 day", "summary_of_the_method": "as §1"}, "[18]": {"assay": "Renal toxicity in BALB/c mouse assessed as effect on serum creatinine level at 50 to 100 mg/kg, ig administered for 14 days", "format": "organism-based", "conditions": "in vivo, po, 336 h, dose 50-100 mg/kg, time 14 day", "summary_of_the_method": "as §1"}, "in vitro": {"assay": "in vitro", "conditions": "human, liver microsomes"}},
  "data": [
    {"smiles": "COc1ccc2cc(C(=O)NCCN(C)C)oc2c1.CS(=O)(=O)O", "values": [
      {"measurement": "Activity", "setting": "[1]", "result": "Non-Toxic"},
      {"measurement": "Activity", "setting": "[2]", "result": "Non-Toxic"},
      {"measurement": "bioavailability", "setting": "[3]", "result": 83.1, "unit": "%"},
      {"measurement": "AUC(0-inf)", "setting": "[4]", "result": 286, "unit": "ng·h/mL"},
      {"measurement": "Cmax", "setting": "[5]", "result": 54.2, "unit": "ng/mL"},
      {"measurement": "Tmax", "setting": "[6]", "result": 30, "unit": "min"},
      {"measurement": "MRT", "setting": "[7]", "result": 2.85, "unit": "h"},
      {"measurement": "AUC(0-t)", "setting": "[8]", "result": 59.5, "unit": "ng·h/mL"},
      {"measurement": "AUC(0-inf)", "setting": "[9]", "result": 69, "unit": "ng·h/mL"},
      {"measurement": "LD50", "setting": "[10]", "result": "> 500", "unit": "mg/kg/day"},
      {"measurement": "Activity", "setting": "[11]", "result": "341 Ω·cm²"},
      {"measurement": "IC50", "setting": "Cytochrome P450 1A2", "result": "> 10", "unit": "µM"},
      {"measurement": "IC50", "setting": "Cytochrome P450 2D6", "result": 7.84, "unit": "µM"},
      {"measurement": "IC50", "setting": "Cytochrome P450 3A4", "result": "> 10", "unit": "µM"},
      {"measurement": "IC50", "setting": "Cytochrome P450 2C19", "result": "> 10", "unit": "µM"},
      {"measurement": "Activity", "setting": "[12]", "result": "Non-Toxic"},
      {"measurement": "Activity", "setting": "[13]", "result": "Toxic"},
      {"measurement": "Activity", "setting": "[14]", "result": "Toxic"},
      {"measurement": "Activity", "setting": "[15]", "result": "Toxic"},
      {"measurement": "Activity", "setting": "[16]", "result": "Non-Toxic"},
      {"measurement": "Activity", "setting": "[17]", "result": "Non-Toxic"},
      {"measurement": "Activity", "setting": "[18]", "result": "Non-Toxic"},
      {"measurement": "half-life at 0.5 h, 100 µM", "setting": "in vitro", "result": 103, "unit": "min"}
    ]}
  ]
}
